pIC50: −log10 of the molar value. The source made the active and inactive calls. The rule behind the calls is not given here.
What was measured:
[1] = target: T1, Dual specificity mitogen-activated protein kinase kinase 5 (Homo sapiens) (UniProt Q13163); experiment: Inhibition of MEK5 (unknown origin) at 1 uM relative to control
T1 sequence (whole entry): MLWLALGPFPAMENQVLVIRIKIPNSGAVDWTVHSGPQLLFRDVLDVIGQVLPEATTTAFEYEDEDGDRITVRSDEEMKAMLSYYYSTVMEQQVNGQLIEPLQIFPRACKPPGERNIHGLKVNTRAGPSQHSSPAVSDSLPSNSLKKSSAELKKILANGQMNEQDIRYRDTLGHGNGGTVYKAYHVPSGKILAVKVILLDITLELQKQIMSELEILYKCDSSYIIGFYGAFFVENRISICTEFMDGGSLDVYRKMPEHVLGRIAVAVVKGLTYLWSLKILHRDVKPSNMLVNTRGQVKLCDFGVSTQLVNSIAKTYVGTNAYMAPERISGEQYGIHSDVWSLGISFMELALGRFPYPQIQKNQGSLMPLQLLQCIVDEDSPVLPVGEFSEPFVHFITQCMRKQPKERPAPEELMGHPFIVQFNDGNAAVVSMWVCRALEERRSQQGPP

[2] = target: Dual specificity mitogen-activated protein kinase kinase 4 (Homo sapiens) (UniProt P45985); experiment: Inhibition of MEK4 (unknown origin) at 1 uM relative to control
[3] = target: Mast/stem cell growth factor receptor Kit (Homo sapiens) (UniProt P10721); experiment: Inhibition of KIT (unknown origin) at 1 uM relative to control
[4] = target: Tyrosine-protein kinase Fgr (Homo sapiens) (UniProt P09769); experiment: Inhibition of FGR (unknown origin) at 1 uM relative to control
[5] = target: RAF proto-oncogene serine/threonine-protein kinase (Homo sapiens) (UniProt P04049); experiment: Inhibition of RAF1 (unknown origin) at 1 uM relative to control
[6] = target: Serine/threonine-protein kinase B-raf (Homo sapiens, UniProt P15056); experiment: Inhibition of wild type B-RAF (unknown origin) expressed in Escherichia coli BL21 (DE3)
[7] = target: Serine/threonine-protein kinase B-raf (Homo sapiens, UniProt P15056, V600E); experiment: Inhibition of B-RAF V600E mutant (unknown origin) expressed in Escherichia coli BL21 (DE3)
[8] = target: Platelet-derived growth factor receptor beta (Homo sapiens) (UniProt P09619); experiment: Inhibition of PDGFRB (unknown origin) at 1 uM relative to control
[9] = target: Tyrosine-protein kinase Blk (Homo sapiens) (UniProt P51451); experiment: Inhibition of BLK (unknown origin) at 1 uM relative to control
[10] = target: Serine/threonine-protein kinase VRK2 (Homo sapiens) (UniProt Q86Y07); experiment: Inhibition of VRK2 (unknown origin) at 1 uM relative to control
[11] = tested on: SW-620; experiment: Cytotoxicity against human SW620 cells incubated for 96 hrs by MTT assay; assay type: functional, cell-based; conditions: for IC50: sw-620; for pIC50: Homo sapiens, SW-620, 96 h, read-out: IC50
In short: (§1)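 SW620 (ATCC) seeded at 4000 cells/well and A375 (ATCC) at 1000 cells/well in 96-well format. Compounds added the next day at increasing concentrations. Exposure 96 h. Viability read by MTT method per Mosmann.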

[12] = tested on: A-375; experiment: Cytotoxicity against human A-375 cells incubated for 96 hrs by MTT assay; assay type: functional, cell-based; conditions: A-375, 96 h; in short: as §1
[13] = tested on: A-375; experiment: Cytotoxicity against human A-375 cells expressing B-RAF V600E mutant assessed as inhibition of cell proliferation incubated for 96 hrs by MTT assay; assay type: functional, cell-based; in short: as §1
[14] = tested on: SW-620; experiment: Cytotoxicity against human SW620 cells expressing wild type B-RAF assessed as inhibition of cell proliferation incubated for 96 hrs by MTT assay; assay type: functional, cell-based; in short: as §1
[15] = tested on: A-375; experiment: Inhibition of MAPK pathway in human A-375 cells expressing B-RAF V600E mutant assessed as downregulation of MEK phosphorylation incubated for 1 to 4 hrs by immunoblotting analysis; assay type: cell-based; conditions: time 1-4 hrs
In short: (§2)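 SW620 seeded at 750 000 and A375 at 300 000 cells/well in 6-well format, grown 48 h to 75% confluence. Treated with increasing compound concentrations for 1 or 4 h. Lysis in 10 mM Tris-HCl, 1% SDS, 20 mM Na3VO4. 10–25 µg protein run on SDS-PAGE, transferred to PVDF, probed for MEK, phospho-MEK, phospho-ERK, B-Raf and actin. Read by LI-COR Odyssey.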

[16] = tested on: A-375; experiment: Inhibition of MAPK pathway in human A-375 cells expressing B-RAF V600E mutant assessed as downregulation of ERK phosphorylation incubated for 1 to 4 hrs by immunoblotting analysis; assay type: cell-based; conditions: time 1-4 hrs; in short: as §2
[17] = target: Tyrosine-protein kinase ABL1 (Homo sapiens) (UniProt P00519); experiment: Inhibition of ABL1 (unknown origin) at 1 uM relative to control
[18] = target: Tyrosine-protein kinase Lck (Homo sapiens) (UniProt P06239); experiment: Inhibition of LCK (unknown origin) at 1 uM relative to control
[19] = target: Macrophage colony-stimulating factor 1 receptor (Homo sapiens) (UniProt P07333); experiment: Inhibition of CSF1R (unknown origin) at 1 uM relative to control
[20] = target: Mitogen-activated protein kinase 14 (Homo sapiens) (UniProt Q16539); experiment: Inhibition of p-38 alpha (unknown origin) at 1 uM relative to control
[21] = target: Mitogen-activated protein kinase 11 (Homo sapiens) (UniProt Q15759); experiment: Inhibition of p-38 beta (unknown origin) at 1 uM relative to control
[22] = target: Proto-oncogene tyrosine-protein kinase receptor Ret (Homo sapiens) (UniProt P07949); experiment: Inhibition of RET (unknown origin) at 1 uM relative to control
[23] = target: Tyrosine-protein kinase CSK (Homo sapiens) (UniProt P41240); experiment: Inhibition of CSK (unknown origin) at 1 uM relative to control
[24] = target: Vascular endothelial growth factor receptor 1 (Homo sapiens) (UniProt P17948); experiment: Inhibition of FLT1 (unknown origin) at 1 uM relative to control
[25] = target: Vascular endothelial growth factor receptor 3 (Homo sapiens) (UniProt P35916); experiment: Inhibition of FLT4 (unknown origin) at 1 uM relative to control
[26] = target: Vascular endothelial growth factor receptor 2 (Homo sapiens) (UniProt P35968); experiment: Inhibition of VEGFR2 (unknown origin) at 1 uM relative to control
[27] = target: Platelet-derived growth factor receptor alpha (Homo sapiens) (UniProt P16234); experiment: Inhibition of PDGFRA (unknown origin) at 1 uM relative to control
[28] = target: Tyrosine-protein kinase Lyn (Homo sapiens) (UniProt P07948); experiment: Inhibition of LYN (unknown origin) at 1 uM relative to control
[29] = target: Tyrosine-protein kinase HCK (Homo sapiens) (UniProt P08631); experiment: Inhibition of HCK (unknown origin) at 1 uM relative to control
[30] = target: Proto-oncogene tyrosine-protein kinase Src (Homo sapiens) (UniProt P12931); experiment: Inhibition of SRC (unknown origin) at 1 uM relative to control
[31] = target: Tyrosine-protein kinase Yes (Homo sapiens) (UniProt P07947); experiment: Inhibition of YES (unknown origin) at 1 uM relative to control
[32] = target: Tyrosine-protein kinase TXK (Homo sapiens) (UniProt P42681); experiment: Inhibition of TXK (unknown origin) at 1 uM relative to control
[33] = target: Tyrosine-protein kinase Fyn (Homo sapiens) (UniProt P06241); experiment: Inhibition of FYN (unknown origin) at 1 uM relative to control
[34] = target: Mitogen-activated protein kinase kinase kinase kinase 4 (Homo sapiens) (UniProt O95819); experiment: Inhibition of MAP4K4 (unknown origin) at 1 uM relative to control
[35] = target: Receptor-type tyrosine-protein kinase FLT3 (Homo sapiens) (UniProt P36888); experiment: Inhibition of FLT3 (unknown origin) at 1 uM relative to control
[36] = target: Cyclin-dependent kinase 19 (Homo sapiens) (UniProt Q9BWU1); experiment: Inhibition of CDK11 (unknown origin) at 1 uM relative to control
[37] = target: Fibroblast growth factor receptor 1 (Homo sapiens) (UniProt P11362); experiment: Inhibition of FGFR1 (unknown origin) at 1 uM relative to control
[38] = target: Cytoplasmic tyrosine-protein kinase BMX (Homo sapiens) (UniProt P51813); experiment: Inhibition of BMX (unknown origin) at 1 uM relative to control
[39] = target: Fibroblast growth factor receptor 2 (Homo sapiens) (UniProt P21802); experiment: Inhibition of FGFR2 (unknown origin) at 1 uM relative to control
[40] = tested on: SW620; experiment: Inhibition of MAPK pathway in human SW620 cells expressing wild type B-RAF assessed as effect on ERK protein expression incubated for 1 to 4 hrs by immunoblotting analysis; assay type: cell-based; conditions: time 1-4 hrs
[41] = tested on: SW620; experiment: Inhibition of MAPK pathway in human SW620 cells expressing wild type B-RAF assessed as downregulation of MEK phosphorylation incubated for 1 to 4 hrs by immunoblotting analysis; assay type: cell-based; conditions: time 1-4 hrs; in short: as §2
[42] = tested on: SW620; experiment: Inhibition of MAPK pathway in human SW620 cells expressing wild type B-RAF assessed as downregulation of ERK phosphorylation incubated for 1 to 4 hrs by immunoblotting analysis; assay type: cell-based; conditions: time 1-4 hrs; in short: as §2
[43] = target: Ribosomal protein S6 kinase alpha-1 (Homo sapiens) (UniProt Q15418); experiment: Inhibition of RSK1 (unknown origin) at 1 uM relative to control

RAF proto-oncogene serine/threonine-protein kinase (Homo sapiens), sequence (P04049 whole entry): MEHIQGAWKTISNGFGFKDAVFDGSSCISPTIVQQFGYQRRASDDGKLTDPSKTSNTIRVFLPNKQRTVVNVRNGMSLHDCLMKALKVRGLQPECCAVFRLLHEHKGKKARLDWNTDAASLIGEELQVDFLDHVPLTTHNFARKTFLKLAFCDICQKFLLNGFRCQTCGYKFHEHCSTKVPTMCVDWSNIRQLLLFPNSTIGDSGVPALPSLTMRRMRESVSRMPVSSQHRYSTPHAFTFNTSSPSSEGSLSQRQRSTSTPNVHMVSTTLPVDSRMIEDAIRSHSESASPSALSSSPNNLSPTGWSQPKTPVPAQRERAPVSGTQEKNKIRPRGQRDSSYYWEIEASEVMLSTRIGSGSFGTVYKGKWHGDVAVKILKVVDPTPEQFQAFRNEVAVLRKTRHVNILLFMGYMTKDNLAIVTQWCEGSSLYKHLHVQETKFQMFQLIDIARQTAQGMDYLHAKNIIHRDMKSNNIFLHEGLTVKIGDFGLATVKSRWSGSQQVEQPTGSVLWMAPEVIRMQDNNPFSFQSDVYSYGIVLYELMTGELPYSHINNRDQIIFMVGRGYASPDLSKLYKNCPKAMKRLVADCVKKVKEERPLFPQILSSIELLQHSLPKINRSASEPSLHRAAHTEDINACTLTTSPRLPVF
Tyrosine-protein kinase Fgr (Homo sapiens), sequence (P09769 2-529 limits assumed): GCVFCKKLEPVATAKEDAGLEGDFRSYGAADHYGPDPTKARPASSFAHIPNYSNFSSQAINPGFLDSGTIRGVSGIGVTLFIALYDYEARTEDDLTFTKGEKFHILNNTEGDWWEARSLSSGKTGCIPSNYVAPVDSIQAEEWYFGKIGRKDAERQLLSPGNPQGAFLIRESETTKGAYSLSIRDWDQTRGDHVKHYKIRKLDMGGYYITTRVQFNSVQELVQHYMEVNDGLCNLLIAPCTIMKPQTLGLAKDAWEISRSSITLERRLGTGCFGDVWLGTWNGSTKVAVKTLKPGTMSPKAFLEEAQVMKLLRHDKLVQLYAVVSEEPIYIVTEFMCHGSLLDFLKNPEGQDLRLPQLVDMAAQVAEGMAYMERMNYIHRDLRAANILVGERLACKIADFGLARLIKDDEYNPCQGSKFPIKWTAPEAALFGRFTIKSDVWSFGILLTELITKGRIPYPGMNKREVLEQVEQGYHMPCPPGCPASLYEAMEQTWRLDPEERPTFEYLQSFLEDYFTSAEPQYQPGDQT
Mast/stem cell growth factor receptor Kit (Homo sapiens), sequence (P10721 whole entry): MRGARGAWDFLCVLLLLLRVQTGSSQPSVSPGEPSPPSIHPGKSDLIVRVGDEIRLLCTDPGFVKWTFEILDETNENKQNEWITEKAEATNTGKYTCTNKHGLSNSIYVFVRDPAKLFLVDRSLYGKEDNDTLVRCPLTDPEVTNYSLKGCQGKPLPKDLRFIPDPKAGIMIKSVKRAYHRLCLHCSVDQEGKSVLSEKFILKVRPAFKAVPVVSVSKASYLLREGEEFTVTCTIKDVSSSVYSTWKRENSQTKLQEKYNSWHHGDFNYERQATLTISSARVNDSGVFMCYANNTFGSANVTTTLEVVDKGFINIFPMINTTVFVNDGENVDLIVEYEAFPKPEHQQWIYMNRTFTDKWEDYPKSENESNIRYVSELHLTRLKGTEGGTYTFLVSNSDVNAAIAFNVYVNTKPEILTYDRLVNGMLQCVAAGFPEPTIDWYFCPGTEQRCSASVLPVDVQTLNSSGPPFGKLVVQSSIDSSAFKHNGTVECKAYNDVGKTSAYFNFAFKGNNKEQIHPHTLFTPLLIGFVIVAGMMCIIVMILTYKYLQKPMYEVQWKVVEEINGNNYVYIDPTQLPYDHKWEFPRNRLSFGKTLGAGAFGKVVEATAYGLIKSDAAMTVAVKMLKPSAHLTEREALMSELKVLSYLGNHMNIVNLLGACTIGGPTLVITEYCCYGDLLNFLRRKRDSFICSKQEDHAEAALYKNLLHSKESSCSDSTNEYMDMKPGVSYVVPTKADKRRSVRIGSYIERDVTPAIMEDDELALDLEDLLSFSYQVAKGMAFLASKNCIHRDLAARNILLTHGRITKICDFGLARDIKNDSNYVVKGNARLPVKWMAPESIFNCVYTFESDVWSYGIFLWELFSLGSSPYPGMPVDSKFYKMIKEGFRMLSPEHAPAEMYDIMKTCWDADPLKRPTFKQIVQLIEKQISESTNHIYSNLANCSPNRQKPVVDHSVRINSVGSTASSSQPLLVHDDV
Tyrosine-protein kinase Blk (Homo sapiens), sequence (P51451 2-505 limits assumed): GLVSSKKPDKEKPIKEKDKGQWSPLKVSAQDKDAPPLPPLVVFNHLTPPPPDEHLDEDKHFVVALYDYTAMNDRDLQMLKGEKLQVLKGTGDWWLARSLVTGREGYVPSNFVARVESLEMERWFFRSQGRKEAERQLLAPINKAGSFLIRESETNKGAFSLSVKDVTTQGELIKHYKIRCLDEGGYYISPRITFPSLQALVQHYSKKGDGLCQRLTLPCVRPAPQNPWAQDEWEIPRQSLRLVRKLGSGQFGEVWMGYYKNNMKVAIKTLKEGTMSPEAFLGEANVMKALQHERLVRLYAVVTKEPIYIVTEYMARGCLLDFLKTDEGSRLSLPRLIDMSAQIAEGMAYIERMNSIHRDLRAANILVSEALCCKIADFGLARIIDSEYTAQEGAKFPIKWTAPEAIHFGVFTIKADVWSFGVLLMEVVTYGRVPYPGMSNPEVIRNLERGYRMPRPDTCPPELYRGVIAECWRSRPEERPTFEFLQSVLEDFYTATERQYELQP
Platelet-derived growth factor receptor beta (Homo sapiens), sequence (P09619 whole entry): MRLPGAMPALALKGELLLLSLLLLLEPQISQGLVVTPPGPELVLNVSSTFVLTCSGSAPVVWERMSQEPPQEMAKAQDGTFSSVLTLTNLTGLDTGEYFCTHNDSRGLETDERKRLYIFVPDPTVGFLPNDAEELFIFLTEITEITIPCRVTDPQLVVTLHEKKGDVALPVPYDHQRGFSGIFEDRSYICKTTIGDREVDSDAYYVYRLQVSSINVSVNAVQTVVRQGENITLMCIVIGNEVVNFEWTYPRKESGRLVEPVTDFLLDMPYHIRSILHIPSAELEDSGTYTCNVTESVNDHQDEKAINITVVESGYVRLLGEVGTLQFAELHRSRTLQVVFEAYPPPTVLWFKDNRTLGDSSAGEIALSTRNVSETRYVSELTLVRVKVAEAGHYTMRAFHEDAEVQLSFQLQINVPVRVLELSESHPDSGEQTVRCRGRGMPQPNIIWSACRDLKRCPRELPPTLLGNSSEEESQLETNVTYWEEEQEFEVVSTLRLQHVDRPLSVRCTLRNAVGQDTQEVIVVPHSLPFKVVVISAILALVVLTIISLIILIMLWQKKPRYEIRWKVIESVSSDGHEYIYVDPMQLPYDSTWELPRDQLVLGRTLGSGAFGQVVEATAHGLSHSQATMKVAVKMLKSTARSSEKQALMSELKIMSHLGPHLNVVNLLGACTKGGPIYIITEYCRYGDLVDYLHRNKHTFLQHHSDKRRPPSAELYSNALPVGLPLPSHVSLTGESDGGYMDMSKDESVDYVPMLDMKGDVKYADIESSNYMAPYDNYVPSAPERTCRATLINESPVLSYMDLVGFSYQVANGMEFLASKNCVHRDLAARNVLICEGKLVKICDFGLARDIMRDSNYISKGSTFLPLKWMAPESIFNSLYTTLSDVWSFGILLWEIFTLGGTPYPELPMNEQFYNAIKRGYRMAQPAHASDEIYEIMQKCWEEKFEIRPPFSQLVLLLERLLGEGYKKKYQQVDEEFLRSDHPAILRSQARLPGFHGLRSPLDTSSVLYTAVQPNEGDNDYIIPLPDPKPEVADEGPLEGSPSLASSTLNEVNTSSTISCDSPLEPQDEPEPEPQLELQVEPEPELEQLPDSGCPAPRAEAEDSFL
Tyrosine-protein kinase HCK (Homo sapiens), sequence (P08631 2-526 limits assumed): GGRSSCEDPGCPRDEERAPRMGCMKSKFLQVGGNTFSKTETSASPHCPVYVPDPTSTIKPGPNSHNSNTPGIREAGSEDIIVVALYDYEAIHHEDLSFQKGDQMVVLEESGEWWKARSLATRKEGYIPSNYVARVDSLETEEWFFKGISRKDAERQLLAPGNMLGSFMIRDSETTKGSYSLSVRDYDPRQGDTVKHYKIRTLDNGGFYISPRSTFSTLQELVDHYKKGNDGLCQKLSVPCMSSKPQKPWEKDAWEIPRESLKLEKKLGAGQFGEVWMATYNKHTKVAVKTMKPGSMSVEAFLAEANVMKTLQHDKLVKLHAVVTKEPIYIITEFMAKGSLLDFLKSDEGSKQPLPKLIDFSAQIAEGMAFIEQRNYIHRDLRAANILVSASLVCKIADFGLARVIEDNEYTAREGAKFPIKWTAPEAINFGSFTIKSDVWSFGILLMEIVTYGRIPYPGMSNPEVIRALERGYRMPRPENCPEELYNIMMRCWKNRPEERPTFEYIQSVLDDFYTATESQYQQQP
Proto-oncogene tyrosine-protein kinase Src (Homo sapiens), sequence (P12931 2-536 limits assumed): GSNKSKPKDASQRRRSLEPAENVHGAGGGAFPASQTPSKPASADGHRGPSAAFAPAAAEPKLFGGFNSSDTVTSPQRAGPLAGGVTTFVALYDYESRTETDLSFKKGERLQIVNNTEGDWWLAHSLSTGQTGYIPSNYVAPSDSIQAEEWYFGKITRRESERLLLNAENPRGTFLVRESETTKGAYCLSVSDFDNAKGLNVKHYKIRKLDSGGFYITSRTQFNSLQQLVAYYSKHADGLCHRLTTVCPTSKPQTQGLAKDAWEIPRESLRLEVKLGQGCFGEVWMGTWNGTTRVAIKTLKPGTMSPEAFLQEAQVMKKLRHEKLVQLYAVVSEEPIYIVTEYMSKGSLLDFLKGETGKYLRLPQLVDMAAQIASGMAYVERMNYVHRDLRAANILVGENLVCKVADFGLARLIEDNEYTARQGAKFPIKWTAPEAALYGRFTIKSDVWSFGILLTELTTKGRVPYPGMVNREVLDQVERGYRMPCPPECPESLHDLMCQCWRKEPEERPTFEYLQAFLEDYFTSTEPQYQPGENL

| Structure (SMILES) | inhibition [1] [%] | inhibition [2] [%] | inhibition [3] [%] | inhibition [4] [%] | inhibition [5] [%] | pIC50 [6] | pIC50 [7] | inhibition [8] [%] | inhibition [9] [%] | IC50 [11] | pIC50 [12] | Activity [13] | Activity [14] | inhibition [15] | inhibition [16] | inhibition [17] [%] | inhibition [18] [%] | inhibition [19] [%] | inhibition [20] [%] | inhibition [21] [%] | also measured |
| --- | --- | --- | --- | --- | --- | --- | --- | --- | --- | --- | --- | --- | --- | --- | --- | --- | --- | --- | --- | --- | --- |
| CCCS(=O)(=O)Nc1ccc(F)c(C(=O)c2c[nH]c3ncc(Cl)cc23)c1F | > 80 | > 80 | > 80 | > 80 | > 80 |  |  |  |  |  |  |  |  |  |  |  |  |  |  |  |  |
| CCN(C)S(=O)(=O)Nc1ccc(F)c(C(=O)c2c[nH]c3ncc(-c4ccc(Cl)cc4)cc23)c1F | > 80 |  |  | > 80 |  | 6.16 | 5.85 | > 80 | > 80 | Not Active | 6.25 | Active | inactive | Active | Active |  |  |  |  |  | inhibition [10]: > 80% |
| CC(C)(C#N)c1cccc(C(=O)Nc2ccc(F)c(C(=O)c3c[nH]c4ncc(Cl)cc34)c2F)c1 | > 80 |  | > 80 | > 80 | > 80 | 7.25 | 7.32 |  | > 80 |  | ~5.00 | Active | Active | Active | Active | > 80 | > 80 | > 80 | > 80 | > 80 | inhibition [22]: > 80%; inhibition [23]: > 80%; inhibition [24]: > 80%; inhibition [25]: > 80%; inhibition [26]: > 80%; inhibition [27]: > 80%; inhibition [28]: > 80%; inhibition [29]: > 80%; inhibition [30]: > 80%; inhibition [31]: > 80%; inhibition [32]: > 80%; inhibition [33]: > 80%; inhibition [34]: > 80%; inhibition [35]: > 80%; inhibition [36]: > 80%; inhibition [37]: > 80%; inhibition [38]: > 80%; inhibition [39]: > 80%; pIC50 [11]: 5.55; inhibition [40]: inactive |
| CCCS(=O)(=O)Nc1ccc(F)c(C(=O)c2c[nH]c3ncc(-c4ccc(Cl)cc4)cc23)c1F [VEMURAFENIB] | > 80 | > 80 | > 80 | > 80 | > 80 |  |  | > 80 |  | Not Active | 7.05 | Active | inactive | Active | Active |  |  |  |  |  | inhibition [41]: inactive; inhibition [42]: inactive |
| Cc1ccc(NC(=O)c2cccc(C(C)(C)C#N)c2)cc1Nc1ccc2ncn(C)c(=O)c2c1 | > 80 |  | > 80 |  | > 80 |  |  | > 80 | > 80 |  | 7.40 | Active | Active | Active | Active | > 80 | > 80 | > 80 | > 80 | > 80 | inhibition [22]: > 80%; inhibition [43]: > 80%; inhibition [23]: > 80%; inhibition [24]: > 80%; inhibition [25]: > 80%; inhibition [26]: > 80%; inhibition [27]: > 80%; inhibition [28]: > 80%; inhibition [29]: > 80%; inhibition [30]: > 80%; inhibition [31]: > 80%; inhibition [32]: > 80%; inhibition [33]: > 80%; pIC50 [11]: 6.77; inhibition [40]: inactive |

Reference: ChEMBL document CHEMBL5385905, “Design, synthesis and characterisation of a novel type II B-RAF paradox breaker inhibitor” (Eur J Med Chem, 2023)
